One block for each molecule: values may come before it.
Key:
Rattus norvegicus [1] = assay: Potential antipsychotic activity was assessed by measuring the ability to block the conditioned avoidance response(CAR) in rats on oral administration; insigniificant activity, ip in shelf jump tset; type: functional
D(2) dopamine receptor [2] = biological target: T1, D(2) dopamine receptor (Rattus norvegicus, UniProt P61169); assay: In vitro Dopamine receptor D2 affinity by using [3H]spiperone as the radioligand in rat limbic system at 1 uM concentration of compound; type: tissue-based
Rattus norvegicus [3] = assay: Potential antipsychotic activity was assessed by measuring the ability to block the conditioned avoidance response(CAR) in rats on oral administration.; type: functional
D(2) dopamine receptor [4] = biological target: T1, D(2) dopamine receptor; assay: In vitro Dopamine receptor D2 affinity by using [3H]spiperone as the radioligand in rat limbic system at 1 uM concentration of compound; value may range from 39 to 78; type: tissue-based
D(2) dopamine receptor [5] = biological target: T1, D(2) dopamine receptor; assay: In vitro Dopamine receptor D2 affinity by using [3H]spiperone as the radioligand in rat limbic system at 1 uM concentration of compound; value may range from […]; type: tissue-based
[6] = biological target: T2, Serotonin 2 (5-HT2) receptor (Rattus norvegicus, UniProt P30994+P08909+P14842); assay: In vitro 5-hydroxytryptamine 2 receptor affinity by using [3H]-Spiperone as the radioligand in rat cortical tissue; value may range from 12 to 66
[7] = biological target: T2, Serotonin 2 (5-HT2) receptor; assay: In vitro 5-hydroxytryptamine 2 receptor affinity by using [3H]spiperone as the radioligand in rat cortical tissue; value may range from 136 to 220
Rattus norvegicus [8] = assay: Potential antipsychotic activity was assessed by measuring the ability to block the conditioned avoidance response(CAR) in rats on oral administration; type: functional
D(2) dopamine receptor [9] = biological target: T1, D(2) dopamine receptor; assay: In vitro Dopamine receptor D2 affinity by using [3H]spiperone as the radioligand in rat limbic system at 1 uM concentration of compound; value may range from 3 to 10; type: tissue-based
[10] = biological target: T2, Serotonin 2 (5-HT2) receptor; assay: In vitro 5-hydroxytryptamine 2 receptor affinity by using [3H]spiperone as the radioligand in rat cortical tissue; value may range from 6 to 75
Rattus norvegicus [11] = assay: Potential antipsychotic activity was assessed by measuring the ability to block the conditioned avoidance response(CAR) in rats on oral administration; value may range from 8 to 35; type: functional
In short: (§1)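 Each session had 60 trials, with a control session before every drug run. Trials with no avoidance response (avoidance block) were summed over rats at each dose and expressed as a percentage of total trials. Control avoidance was set at 100%. The dose giving 50% block (AB50) was fitted by least squares.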

[12] = biological target: T2, Serotonin 2 (5-HT2) receptor; assay: In vitro 5-hydroxytryptamine 2 receptor affinity by using [3H]spiperone as the radioligand in rat cortical tissue.
Rattus norvegicus [13] = assay: Potential antipsychotic activity was assessed by measuring the ability to block the conditioned avoidance response(CAR) in rats on oral administration; value may range from 30 to 62; type: functional; in short: as §1
Rattus norvegicus [14] = assay: Potential antipsychotic activity was assessed by measuring the ability to block the conditioned avoidance response(CAR) in rats on oral administration; value may range from 4 to 10; type: functional; in short: as §1
[15] = biological target: T2, Serotonin 2 (5-HT2) receptor; assay: In vitro 5-hydroxytryptamine 2 receptor affinity by using [3H]spiperone as the radioligand in rat cortical tissue; value may range from 2.4 to 5.3
D(2) dopamine receptor [16] = biological target: T1, D(2) dopamine receptor; assay: In vitro Dopamine receptor D2 affinity by using [3H]spiperone as the radioligand in rat limbic system at 1 uM concentration of compound; value may range from 238 to 401; type: tissue-based
D(2) dopamine receptor [17] = biological target: T1, D(2) dopamine receptor; assay: In vitro Dopamine receptor D2 affinity by using [3H]spiperone as the radioligand in rat limbic system at 1 uM concentration of compound; value may range from 14 to 22; type: tissue-based
Rattus norvegicus [18] = assay: Potential antipsychotic activity was assessed by measuring the ability to block the conditioned avoidance response(CAR) in rats on oral administration; value may range from 11 to 81; type: functional; in short: as §1
[19] = biological target: T2, Serotonin 2 (5-HT2) receptor; assay: In vitro 5-hydroxytryptamine 2 receptor affinity by using [3H]spiperone as the radioligand in rat cortical tissue; value may range from 165 to 263
[20] = biological target: T2, Serotonin 2 (5-HT2) receptor; assay: In vitro 5-hydroxytryptamine 2 receptor affinity by using [3H]spiperone as the radioligand in rat cortical tissue; value may range from 29 to 132
Mus musculus [21] = assay: Ability to inhibit apomorphine (APO) induced stereotyped behavior in mice by intraperitoneal administration of compound; value may range from 7 to 18; type: functional; conditions: ip
In short: (§2)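 Male CF-1 mice (20–25 g), acclimated at least 3 days, were given compound ip in 0.25% Tween 80 at 1, 10, 30 and 60 mg/kg (six mice per dose), alongside a concurrent vehicle group. Apomorphine 1 mg/kg sc was given 30 min later. Scoring at 5 min: stereotypy (sniffing-licking-gnawing) 0/1; climbing 0–2.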

D(2) dopamine receptor [22] = biological target: T1, D(2) dopamine receptor; assay: In vitro Dopamine receptor D2 affinity by using [3H]spiperone as the radioligand in rat limbic system at 1 uM concentration of compound; value may range from 84 to 130; type: tissue-based
Rattus norvegicus [23] = assay: Potential antipsychotic activity was assessed by measuring the ability to block the conditioned avoidance response(CAR) in rats on oral administration; value may range from 10 to 31; type: functional; in short: as §1
[24] = biological target: T2, Serotonin 2 (5-HT2) receptor; assay: In vitro 5-hydroxytryptamine 2 receptor affinity by using [3H]spiperone as the radioligand in rat cortical tissue.; value may range from 76 to 299
Mus musculus [25] = assay: Ability to inhibit apomorphine (APO) induced climbing behavior in mice by intraperitoneal administration of compound; value may range from 1 to 13; type: functional; conditions: ip; in short: as §2

T1 sequence (P61169 whole entry): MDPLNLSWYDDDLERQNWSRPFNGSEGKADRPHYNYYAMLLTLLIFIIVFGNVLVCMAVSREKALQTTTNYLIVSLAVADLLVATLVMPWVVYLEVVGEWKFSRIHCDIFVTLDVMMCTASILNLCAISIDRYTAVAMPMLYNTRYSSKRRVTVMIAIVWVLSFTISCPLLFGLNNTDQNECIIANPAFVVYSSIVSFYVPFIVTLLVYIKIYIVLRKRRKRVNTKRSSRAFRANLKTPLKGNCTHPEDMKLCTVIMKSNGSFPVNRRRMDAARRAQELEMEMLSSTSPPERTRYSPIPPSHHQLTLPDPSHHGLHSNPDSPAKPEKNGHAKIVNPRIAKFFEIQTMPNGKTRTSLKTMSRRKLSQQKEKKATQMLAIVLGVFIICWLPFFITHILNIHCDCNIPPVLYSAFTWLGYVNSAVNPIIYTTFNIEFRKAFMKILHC

Ki (D(2) dopamine receptor [4]): 55 nM
Compound: Cl.Clc1ccc2[nH]c3c(c2c1)CN(CCCN1CCN(c2ncccn2)CC1)CC3
AB50 (Rattus norvegicus [3]): >40 mg/kg

Ki [7]: 173 nM
Compound: Cl.Fc1ccc2[nH]c3c(c2c1)CN(CCc1ccccn1)CC3
AB50 (Rattus norvegicus [8]): 38 mg/kg

Ki (D(2) dopamine receptor [9]): 5 nM
Ki [10]: 23 nM
Compound: Cl.Fc1ccc(-n2c3c(c4cc(F)ccc42)CN(CCc2cnccn2)CC3)cc1
AB50 (Rattus norvegicus [11]): 16 mg/kg

IC50 [12]: > 0.00005 M
Compound: C[C@@H]1CN(CCCn2c3ccccc3c3ccccc32)C[C@H](C)N1 [RIMCAZOLE]
AB50 (Rattus norvegicus [13]): 39 mg/kg

Ki [15]: 3.6 nM
Compound: Cl.Fc1ccc(-n2c3c(c4cc(F)ccc42)CN(CCc2ccccn2)CC3)cc1
AB50 (Rattus norvegicus [14]): 6 mg/kg

Ki [19]: 211 nM
Compound: Cl.Fc1ccc2[nH]c3c(c2c1)CN(CCc1ccncc1)CC3 [CARVOTROLINE HYDROCHLORIDE]
AB50 (Rattus norvegicus [18]): 23 mg/kg

Ki [20]: 60 nM
Compound: Cl.Clc1ccc2[nH]c3c(c2c1)CN(CCCCc1ccncc1)CC3
AB50 (Rattus norvegicus [8]): 36 mg/kg

Ki (D(2) dopamine receptor [22]): 104 nM
Ki [24]: 136 nM
Compound: Cl.Fc1ccc2[nH]c3c(c2c1)CN(CCCc1cccnc1)CC3 [GEVOTROLINE HYDROCHLORIDE]
ED50 (Mus musculus [21]): 11 mg/kg
AB50 (Rattus norvegicus [23]): 14 mg/kg
ED50 (Mus musculus [25]): 4 mg/kg

Second part, the molecule before the results:

Compound: CC1CN(CCCN2CCc3[nH]c4ccc(Cl)cc4c3C2)CC(C)N1.Cl (stereo not drawn)
AB50 (Rattus norvegicus [1]): >40 mg/kg

Compound: Cl.Fc1ccc2[nH]c3c(c2c1)CN(CCc1cnccn1)CC3
Ki (D(2) dopamine receptor [2]): 63 nM
AB50 (Rattus norvegicus [3]): >40 mg/kg

Compound: Cl.Clc1ccc2[nH]c3c(c2c1)CN(CCCc1cccnc1)CC3
Ki (D(2) dopamine receptor [5]): 126 nM
Ki [6]: 28 nM
AB50 (Rattus norvegicus [3]): >40 mg/kg

Compound: c1ccc2nc(CCN3CCc4[nH]c5ccccc5c4C3)ccc2c1
Ki (D(2) dopamine receptor [16]): 331 nM

Compound: Fc1ccc(C(CCCN2CCc3[nH]c4ccc(F)cc4c3C2)c2ccc(F)cc2)cc1
Ki (D(2) dopamine receptor [17]): 18 nM

From ChEMBL document CHEMBL1123617, “Antipsychotic activity of substituted gamma-carbolines” (J Med Chem, 1987)
